Published values from different studies.
Lines come from different studies, so protocols differ.
Target: Serine/threonine-protein kinase N2 (PKN2, Homo sapiens, UniProt Q16513)

Nc1ncnc2occ(-c3ccc(NC(=O)Nc4cc(C(F)(F)F)ccc4F)cc3)c12
remaining signal (cell-free assay, inhibitor; 20 µM): 58%

O=C1Nc2ccc(Cl)cc2C1=Cc1cc(Cl)c(O)c(Cl)c1
remaining signal (cell-free assay; 0.5 µM): 114%

FC(F)c1nc2ccccc2n1-c1nc(N2CCOCC2)nc(N2CCOCC2)n1
remaining activity (enzyme activity, inhibitor; 10 µM): 82%

CC1=C(C#N)[C@@H](c2ccc3[nH]nc(C)c3c2)C(C#N)=C(c2ccc(Cl)cc2)N1
remaining binding (cell-free assay, competition with immobilised ligand; 1 µM): 74.6%

CC(C)(C)C(=O)c1sc(NC2CCCCC2)nc1N
remaining activity (enzyme activity, inhibitor; 10 µM): 95%

CNc1cc(Oc2cc(C(=O)Nc3cc(N4CCN(C)CC4)cc(C(F)(F)F)c3)ccc2C)ncn1
inhibition (target engagement in cells, inhibitor, chemoproteomics; Huh-7; 1 µM): -99.7%

Cc1ccc(NC(=O)c2ccc(C)c(C(F)(F)F)c2)cc1C#Cc1nn(C2CCC(O)CC2)c2ncnc(N)c12 (centres unmarked)
remaining signal (cell-free assay; 10 µM): 97%

CCN(CC)CCNC(=O)c1c(C)[nH]c(/C=C2\C(=O)Nc3ccc(F)cc32)c1C
inhibition (enzyme activity, inhibitor; 10 µM): 69%

O=C(Nc1cnn(-c2csc(C(=O)NC3COC3)c2)c1)Nc1c(F)cccc1Cl
remaining activity (enzyme activity, inhibitor; 5 µM): 105%

CN(c1ncccc1CNc1nc(Nc2ccc3c(c2)CC(=O)N3)ncc1C(F)(F)F)S(C)(=O)=O
inhibition (enzyme activity, inhibitor; 1 µM): 47%

O=C(NS(=O)(=O)c1ccc(NCC2CCOCC2)c([N+](=O)[O-])c1)c1ccc(N2CCN(Cc3ccc(C(F)(F)F)cc3-c3ccc(Cl)cc3)CC2)cc1Oc1cnc2[nH]ccc2c1
remaining binding (cell-free assay, competition with immobilised ligand; 1 µM): 93%

COc1cc(Nc2cnc(C#N)c(O[C@H](C)CN(C)C)n2)ncc1-c1cnn(C)c1
remaining activity (enzyme activity, inhibitor, radiometric; 1 µM): 87%

c1cnn2ncc(-c3ccnc(N4CCC45COC5)n3)c2c1
remaining binding (binding; 1 µM): 89%

CO[C@H]1CC[C@H](CNc2ccc(S(=O)(=O)NC(=O)c3ccc(N4CCN(CC5=C(c6ccc(Cl)cc6)CC(C)(C)CC5)CC4)cc3Oc3cnc4[nH]ccc4c3)cc2[N+](=O)[O-])CC1
remaining binding (cell-free assay, competition with immobilised ligand; 1 µM): 97%

COc1cc(/C=C/C(=O)CC(=O)/C=C/c2ccc(O)c(OC)c2)ccc1O
activity vs control (enzyme activity, inhibitor; 1 µM): 114%

CN(C)c1ncnc(-c2ccc3nc(Nc4cc(CN5CCN(C(=O)CC(F)(F)F)CC5)ccn4)[nH]c3c2)c1Cl
remaining binding (cell-free assay, competition with immobilised ligand; 1 µM): 85%

Cc1ccc(C(=O)NCc2ccsc2)cc1C#Cc1cn(C(C)C)c2ncnc(N)c12
activity vs control (enzyme activity, inhibitor; 1 µM): 113%

CC(C)(C)c1nc2c(s1)c1nc(N)ncc1c1ccc(NS(=O)(=O)c3c(F)cccc3F)c(F)c12
remaining activity (enzyme activity, inhibitor, radiometric; 1 µM): 91%

Cc1nc(Cc2cccc(C(F)(F)F)c2)sc1-c1ccc(C(N)=O)nc1
remaining binding (cell-free assay, competition with immobilised ligand; 1 µM): 91%

CCCOc1ccc(OC)c(F)c1C(=O)c1ccc(C(=O)N[C@@H]2CNC[C@H]2NC(=O)c2ccc3[nH]ncc3c2)cc1
remaining activity (enzyme activity, inhibitor; 0.1 µM): 53%

CCN(CC)c1ccc(C2=NNC(=O)CC2C)cc1[N+](=O)[O-] (centres unmarked)
remaining activity (enzyme activity, inhibitor; 10 µM): 94%

c1ccc(CNc2nc(N3CCOc4ccccc43)nc3c2CCCC3)cc1
inhibition (target engagement in cells, inhibitor, chemoproteomics; 20 mM): 9.1%

COc1ccc2c(O[C@@H]3C[C@H]4C(=O)N[C@]5(C(=O)O)CC5/C=C\CCCCC[C@H](NC(=O)OC5CCCC5)C(=O)N4C3)cc(-c3csc(NC(=O)C(C)C)n3)nc2c1C (some centres unmarked)
remaining binding (cell-free assay, competition with immobilised ligand; 1 µM): 67%

Cn1c(=O)n(-c2ccc(C(C)(C)C#N)cc2)c2c3cc(-c4cnc5ccccc5c4)ccc3ncc21
remaining activity (enzyme activity, inhibitor; 10 µM): 74%

CNCc1ccc(-c2cc(-c3nc(-c4ccc(S(=O)(=O)C(C)C)cc4)cnc3N)on2)cc1
inhibition (enzyme activity, inhibitor; 2 µM): 82%

N#CCCc1ccc2c(c1)-c1[nH]c3ccc([N+](=O)[O-])cc3c1CC(=O)N2
remaining signal (cell-free assay; 0.5 µM): 77.9%

CNC(=O)c1cc(Oc2ccc(NC(=O)Nc3ccc(Cl)c(C(F)(F)F)c3)cc2)ccn1
inhibition (enzyme activity, inhibitor; 10 µM): 20%

COc1cccc2c(NCc3ccccc3)nc(-n3c(N)nc4ccccc43)nc12
inhibition (target engagement in cells, inhibitor, chemoproteomics; 20 mM): -3.6%

Cc1ccc(Nc2nccc(N(C)c3ccc4c(C)n(C)nc4c3)n2)cc1S(N)(=O)=O
inhibition (enzyme activity, inhibitor; 0.3 µM): 19%

Cn1c2c(c3ccc(Cl)c(Cl)c31)C(C#N)C1(CCCC1)NC2=O (centres unmarked)
ΔTm (thermal stability, DSF; 10 µM): 0 °C

O=c1nc(-c2ccccn2)sc2ccccc12
remaining binding (binding, competition with immobilised ligand; 1 µM): 100%

COc1cc(-c2cc(-c3ccc(N4CCNCC4)cc3)cnc2C)cc(OC)c1OC
inhibition (enzyme activity, inhibitor; 0.1 µM): 4%

CC(C)CC(=O)N1CCc2nc(-c3ccc(Br)cc3)nc(N(C)Cc3ccccc3)c2C1
remaining binding (cell-free assay, competition with immobilised ligand; 0.1 µM): 80%

Cn1c2c(c3ccc(Cl)c(Cl)c31)C(C#N)C(C)(C)NC2=O (centres unmarked)
ΔTm (thermal stability, DSF; 10 µM): 1.3 °C

Nc1nc(NC2CCCCC2)sc1C(=O)c1ccccc1
remaining activity (enzyme activity, inhibitor; 10 µM): 98%
